Results on six compounds are retold here after PubChem BioAssay AID463143 (The Scripps Research Institute Molecular Screening Center, 2010).

Activity calls are given as the source filed them.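 How the source made its calls: active means fold change in liver X receptor activation above 2; inactive means the rest.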

The target of this assay is Oxysterols receptor LXR-beta (Homo sapiens) (UniProt P55055). The assay is described as follows: LXR activators, GAL4 reporter, late-stage follow-up, selectivity assay for RORA inverse agonist project, cell-based, luminescence, single concentration, powder samples (AID 463143). Particulars: HEK293T GAL4-LXR LBD luciferase reporter, 18-24 h; at 10 µM; stronger effect = higher value. In a few lines: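 Assay system: HEK293T cells carrying GAL4-LXR ligand-binding-domain fusion plus UAS-luciferase reporter. Compound: single nominal dose of 10 µM per compound. Incubation: 20 h compound exposure after replating from 24 h transfection. Measured by: luminescence. Read-out basis: fold change versus DMSO vehicle. Control set: DMSO-treated cells as vehicle reference. Repeats: six replicates.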
Sequence of Oxysterols receptor LXR-beta (Homo sapiens) (P55055 whole entry, looked up, the tested form may be a part): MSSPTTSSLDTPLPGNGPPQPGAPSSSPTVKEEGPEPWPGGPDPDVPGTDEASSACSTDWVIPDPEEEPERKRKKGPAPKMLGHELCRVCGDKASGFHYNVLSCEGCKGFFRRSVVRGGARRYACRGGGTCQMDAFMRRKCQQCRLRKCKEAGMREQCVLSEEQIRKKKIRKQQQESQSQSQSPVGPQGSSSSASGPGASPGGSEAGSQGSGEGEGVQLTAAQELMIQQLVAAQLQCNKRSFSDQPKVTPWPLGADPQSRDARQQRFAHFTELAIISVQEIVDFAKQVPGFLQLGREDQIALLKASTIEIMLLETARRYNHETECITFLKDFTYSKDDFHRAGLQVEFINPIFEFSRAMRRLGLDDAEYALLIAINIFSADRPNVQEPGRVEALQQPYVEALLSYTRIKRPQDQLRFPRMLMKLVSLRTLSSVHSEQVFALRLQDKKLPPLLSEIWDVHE
(In general: In a reporter assay the amount or activity of a reporter protein is the signal.)
As for `O=C(Nc1ccc(C(O)(C(F)(F)F)C(F)(F)F)cc1)c1ccc(F)cc1Cl`, the fold change was 1.04 (inactive).
Under `O=C(Nc1ccc(C(O)(C(F)(F)F)C(F)(F)F)cc1)c1c(F)cccc1F` stands 0.937 (inactive); under `O=S(=O)(Nc1ccc(C(O)(C(F)(F)F)C(F)(F)F)cc1)c1cccs1`, 1.39 (inactive).
As to `O=C(Nc1ccc(C(O)(C(F)(F)F)C(F)(F)F)cc1)c1ccc(Cl)cc1`, the fold change is 1.15 (inactive).
Under `O=C(Nc1ccc(C(O)(C(F)(F)F)C(F)(F)F)cc1)c1ccc(F)cc1F` stands 1.39 (inactive); under `O=C(Nc1ccc(C(O)(C(F)(F)F)C(F)(F)F)cc1)c1ccccc1C(F)(F)F`, 0.958 (inactive).
